Active and inactive are the calls of the source. The calls are words filed in the database; no cut-off is given here.
What was measured:
SF-295 = assay: Cytotoxicity against human SF295 cells assessed as reduction in cell viability measured after 72 hrs by CellTiter 96 aqueous one solution assay; format: functional, cell-based; settings: SF-295, 72 h
In short: (§1)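 Cells diluted to 5 × 10^4 cells/mL in RPMI 1640 or DMEM with 10% FBS, streptomycin and penicillin; plated and incubated 24 h at 37 °C, 5% CO2. Medium replaced, then serial dilutions added from DMSO at final 0–1000 nM for 72 h. Absorbance at 490 nm read after 30–60 min with reagent. Mean ± SD of three replicates; EC50 by curve fitting.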

DNA = assay: Induction of Escherichia coli plasmid pUC19 DNA cleavage assessed as increase in relaxation of supercoiled plasmid DNA measured after 24 hrs by SYBR green staining based gel electrophoresis; format: nucleic-acid assay
In short: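 Supercoiled pUC19 (25 nM plasmid, […]) in Dulbecco's PBS pH 7.4 with 5% DMSO and varying compound concentrations, with or without 1 mM reduced glutathione, 37 °C for 24 h, in triplicate. Run on 1% agarose gel in TAE at 100 V for 1 h. Supercoiled (form I) band intensity normalized to DMSO controls.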

NCI-H226 = assay: Cytotoxicity against human NCI-H226 cells assessed as reduction in cell viability measured after 72 hrs by CellTiter 96 aqueous one solution assay; format: functional, cell-based; settings: NCI-H226, 72 h; in short: as §1
MDA-MB-231 = assay: Cytotoxicity against human MDA-MB-231 cells assessed as reduction in cell viability measured after 72 hrs by CellTiter 96 aqueous one solution assay; format: functional, cell-based; settings: MDA-MB-231, 72 h; in short: as §1
SK-MEL-5 = assay: Cytotoxicity against human SK-MEL-5 cells assessed as reduction in cell viability measured after 72 hrs by CellTiter 96 aqueous one solution assay; format: functional, cell-based; settings: SK-MEL-5, 72 h; in short: as §1

Row | Structure (SMILES) | Activity (DNA) | EC50 (SF-295) | EC50 (NCI-H226) | EC50 (MDA-MB-231) | EC50 (SK-MEL-5)
1 | COc1ccc2c(c1O)C(=O)c1c3c(cc(O)c1C2=O)[C@@]12O[C@@]1([C@@H](C)O)[C@H](C#C/C=C\C#C[C@H]2O)N3 | Active | 0.45 nM | 4.2 nM | 1.1 nM | 0.74 nM
2 | COC(=O)[C@H](O)[C@@](C)(O)[C@@]12O[C@]13c1cc(O)c4c(c1N[C@H]2C#C/C=C\C#C[C@H]3O)C(=O)c1c(ccc(O)c1O)C4=O | Active | 45 nM | 66 nM | 34 nM | 32 nM
3 | C#CCOc1ccc2c(c1O)C(=O)c1c3c(cc(O)c1C2=O)[C@@]12O[C@@]1([C@](C)(O)[C@@H](O)C(=O)OC)[C@H](C#C/C=C\C#C[C@H]2O)N3 | Active | 2.8 nM | 26 nM | 3.7 nM | 2.8 nM
4 | COC(=O)[C@H](O)[C@@](C)(O)[C@@]12O[C@]13c1cc(O)c4c(c1N[C@H]2C#C/C=C\C#C[C@H]3O)C(=O)c1c(ccc(OCC(C)=O)c1O)C4=O | Active | 1.1 nM | 3.7 nM | 0.9 nM | 0.8 nM
5 | COC(=O)[C@H](O)[C@@](C)(O)[C@@]12O[C@]13c1cc(O)c4c(c1N[C@H]2C#C/C=C\C#C[C@H]3O)C(=O)c1cc(O)ccc1C4=O | Active | 51 nM | 75 nM | 37 nM | 36 nM

Further lines, with some results ahead:

Row | Activity (DNA) | Structure (SMILES) | EC50 (SF-295) | EC50 (NCI-H226) | EC50 (MDA-MB-231) | EC50 (SK-MEL-5)
6 | Active | COC(=O)[C@H](O)[C@@](C)(O)[C@@]12O[C@]13c1cc(O)c4c(c1N[C@H]2C#C/C=C\C#C[C@H]3O)C(=O)c1c(ccc(OC)c1O)C4=O | 4 nM | 32 nM | 5 nM | 2.8 nM
7 | Active | COC(=O)[C@H](O)[C@@](C)(O)[C@@]12O[C@]13c1cc(O)c4c(c1N[C@H]2C#C/C=C\C#C[C@H]3O)C(=O)c1cc(OC)ccc1C4=O | 21 nM | 68 nM | 14 nM | 19 nM

From ChEMBL document CHEMBL4619781 (J Med Chem, 2020)
